The text below walks through data of PMC9926453 (Medicinal Chemistry Research, 2023).

Type in all cases: cell-based
Data set [1] has as its system MDA-MB-231 breast cancer cells. Nature of the data set: MTT antiproliferative assay, MDA-MB-231. To be noted: Homo sapiens, MDA-MB-231, 24 h, read-out: Antiproliferative activity (IC50) MDA-MB-231. In a few lines: (§1)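 Cells were seeded at 2×10^3 per well and left to adhere for 24 h. Test compound was then added at 0–100 µM final, and cells were incubated for 24 h at 37 °C. MTT was added for 4 h, […]. Absorbance was read at 540 nm and growth compared with untreated cells. IC50 was taken from a dose-response curve.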

Data set [2] relates to MDA-MB-231/ADR breast cancer cells. Nature of the data set: MTT antiproliferative assay, MDA-MB-231/ADR. To be noted: Homo sapiens, MDA-MB-231, 24 h, read-out: Antiproliferative activity (IC50) MDA-MB-231/ADR. In a few lines:
as §1

In data set [3] the test system is normal MCF-10A breast cells. Nature of the data set: MTT cytotoxicity towards normal breast cells. Conditions: SI: IC50(MCF-10A)/IC50(MCF-7) or IC50(MCF-10A)/IC50(MDA-MB-231).
Data set [4] can be described thus: MTT cytotoxicity towards normal breast cells. To be noted: human, MCF-10A normal breast cells.
Data set [5] deals with MCF-7, MDA-MB-231, MCF-7/ADR and MDA-MB-231/ADR breast cancer cell lines. Nature of the data set: MTT antiproliferative assay, the four breast cancer cell lines taken together. To be noted: Homo sapiens, read-out: IC50 range over the four breast cancer cell lines. In a few lines:
(§2)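 Cells seeded at 2×10^3 per well and left 24 h to adhere, then exposed to test compound (0–100 µM, final) for 24 h at 37 °C. MTT added for 4 h, a second MTT addition followed by overnight incubation, and absorbance read at 540 nm. Growth compared with untreated cells; IC50 derived from dose-response curves.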

In data set [6] the test system is MCF-7 breast cancer cells. Nature of the data set: MTT antiproliferative assay, MCF-7. To be noted: Homo sapiens, MCF7, 24 h, read-out: Antiproliferative activity (IC50) MCF-7. In a few lines: as §2
For orientation: Formazan colour is commonly taken as a measure of viable cells.

As to `C[C@H]1[C@@H](O)O[C@@H]2O[C@@]3(C)CC[C@H]4[C@H](C)CC[C@@H]1[C@@]24OO3` [DHA, Dihydroartemisinin, reference compound], the IC50 in data set [1] was 48.8 µM; in data set [2], 82.8 µM; in data set [5], 14.8 to 82.8 µM; in data set [6] it was 28.3 µM. For the same molecule, the “Selectivity index (SI)” value in data set [3] was over 3.53. This molecule yielded an IC50 at 24 h in data set [4] of over 100 µM.
Regarding `C[C@@H]1CC[C@H]2[C@@H](C)C(=O)O[C@@H]3O[C@@]4(C)CC[C@@H]1[C@]32OO4` [ART, Artemisinin, reference compound], the IC50 in data set [1], in data set [2], in data set [5] and in data set [6] was over 100 µM throughout. For the same molecule, in data set [4], the IC50 at 24 h was over 100 µM.
On to `CCON=C1C(=O)N(CCCC(=O)OC2O[C@@H]3O[C@@]4(C)CC[C@H]5[C@H](C)CC[C@@H]([C@H]2C)[C@@]35OO4)c2ccccc21` (stereo partly drawn) [Hybrid 5b, (3R,5aS,6R,8aS,9R,12R,12aR)-3,6,9-trimethyldecahydro-12H-3,12-epoxy[1,2]dioxepino[4,3-i]isochromen-10-yl 4-(3-(ethoxyimino)-2-oxoindolin-1-yl)butanoate], for which the IC50 in data set [1] is 15.1 µM; in data set [2] it was 26.8 µM; in data set [6], 1.27 µM. For the same molecule, in data set [3], the “Selectivity index (SI)” value was over 78.74. In data set [4], this molecule gave an IC50 at 24 h of over 100 µM.
`C[C@@H]1CC[C@H]2[C@@H](C)C(OC(=O)CCCN3C(=O)C(=NOCc4ccccc4)c4cc(F)ccc43)O[C@@H]3O[C@@]4(C)CC[C@@H]1[C@]32OO4` (stereo partly drawn) [Hybrid 5f, (3R,5aS,6R,8aS,9R,12R,12aR)-3,6,9-trimethyldecahydro-12H-3,12-epoxy[1,2]dioxepino[4,3-i]isochromen-10-yl 4-(3-((benzyloxy)imino)-5-fluoro-2-oxoindolin-1-yl)butanoate]: the results for the IC50 in data set [1], in data set [2] and in data set [6] were over 100 µM, over 100 µM and 18.3 µM, respectively. Also, the “Selectivity index (SI)” value in data set [3] is over 5.46. Moreover, the IC50 at 24 h in data set [4] was over 100 µM.
Consider `COc1cccc2c1C(=O)c1c(O)c3c(c(O)c1C2=O)C[C@@](O)(C(=O)CO)C[C@@H]3O[C@H]1C[C@H](N)[C@H](O)[C@H](C)O1` [ADR, Adriamycin, reference compound], for which the IC50 in data set [1] is 3.38 µM; in data set [2] it was over 100 µM; in data set [6], 18.9 µM. In addition, in data set [3], the “Selectivity index (SI)” value is reported as 3.64. Moreover, the IC50 at 24 h in data set [4] came to 68.8 µM.
